# From ChEMBL document CHEMBL1127479, “Synthesis and structure-activity studies of N,N'-diarylguanidine derivatives. N-(1-naphthyl)-N'-(3-ethylphenyl)-N'-methylguanidine: a new, selective noncompetitive NMDA receptor antagonist” (J Med Chem, 1994)
# Target: Glutamate NMDA receptor
# Test: In vitro concentration required to inhibit specific [3H]MK-801 radioligand binding to N-methyl-D-aspartate (NMDA) receptor on rat brain membrane
# Summary of the method: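 Rat brain crude synaptic membranes, thawed, pretreated at 1 mg protein/mL with 0.01% Triton X-100 for 15 min at 37 °C, then washed three times by centrifugation. Filtration stop. IC50 taken from displacement curves or nonlinear least-squares regression.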
row,IC50 [nM],SMILES
1,2800,C/[N+](=C(/[NH-])Nc1cccc([N+](=O)[O-])c1)c1cccc2ccccc12
2,217,CC(C)c1ccccc1N=C(N)Nc1ccccc1C(C)C
3,335,Cc1cccc(NC(=N)Nc2cccc(C)c2)c1
4,820,CCc1ccccc1NC(=N)Nc1ccccc1CC
5,228,NC(=Nc1ccccc1I)Nc1ccccc1I
6,484,NC(=Nc1cccc2ccccc12)N(c1ccccc1)c1cccc2ccccc12
7,53,CCN(C(=N)N(C)c1cccc2ccccc12)c1cccc2ccccc12
8,10000,NC(=Nc1cccc2ccccc12)N1CCCCCC1
9,506,N=C(Nc1cccc2c1CCC2)Nc1cccc2c1CCC2
10,1990,Cc1cccc(N=C(N)N(C)c2cccc(C)c2)c1
11,87,CN(C(=N)Nc1cccc2ccccc12)c1cccc([N+](=O)[O-])c1
12,10000,N=C(Nc1cccc2ccccc12)N1CCC(c2ccccc2)CC1
13,1690,CN(C(N)=Nc1cccc(N=[N+]=[N-])c1)c1cccc2ccccc12
14,> 100000,N=C(N1CCc2ccccc21)N1CCc2ccccc21
15,10300,CCc1ccc(NC(=N)Nc2ccc(CC)cc2)cc1
16,38300,CC(C)(C)c1ccccc1NC(=N)Nc1ccccc1C(C)(C)C
17,168,CCc1cccc(NC(=N)Nc2cccc(CC)c2)c1
18,2000,CCCc1cccc(NC(=N)Nc2cccc(CCC)c2)c1
19,330,N=C(Nc1cccc2ccccc12)Nc1cccc2ccccc12
20,34000,NC(=Nc1ccc(Br)cc1)Nc1ccc(Br)cc1
21,10000,NC(=Nc1ccccc1-c1ccccc1)Nc1ccccc1-c1ccccc1
22,13300,Cc1ccc(N=C(N)Nc2ccc(C)cc2)cc1
23,23200,CC(C)c1ccc(NC(=N)Nc2ccc(C(C)C)cc2)cc1

row,IC50 [nM],SMILES
1,407,CC(C)c1cccc(NC(=N)Nc2cccc(C(C)C)c2)c1
2,69,CN(C(=N)N(C)c1cccc2ccccc12)c1cccc2ccccc12
3,115,CN(C(N)=Nc1cccc2ccccc12)c1cccc2ccccc12
4,10000,CN(C(N)=Nc1cccc(N)c1)c1cccc2ccccc12
5,10000,CCc1cccc(N=C(N)N2CCC(c3ccccc3)CC2)c1
6,192,Cc1cccc(NC(=N)Nc2cccc3ccccc23)c1
7,102,CC(C)c1ccccc1N=C(N)Nc1cccc2ccccc12
8,100,CCc1cccc(N(C)C(=N)N(C)c2cccc3ccccc23)c1
9,470,CN(C(=N)N(c1ccccc1)c1cccc2ccccc12)c1cccc2ccccc12
10,65,CN(C(N)=Nc1cccc2ccccc12)c1cccc(N=[N+]=[N-])c1
11,209,NC(=Nc1cccc2ccccc12)Nc1ccccc1I
12,1030,CN(C(N)=Nc1cccc2ccccc12)c1ccccc1
13,117,CCN(C(N)=Nc1cccc2ccccc12)c1cccc2ccccc12
14,2900,NC(=Nc1cccc2ccccc12)NCc1ccccc1
15,10000,N=C(Nc1cccc2ccccc12)N1CCCCC1
16,493,COc1cccc(N=C(N)Nc2cccc(OC)c2)c1
17,39,CCc1cccc(NC(=N)Nc2cccc3ccccc23)c1
18,12700,N=C(Nc1ccc2ccccc2c1)Nc1ccc2ccccc2c1
19,859,CC(C)c1ccccc1N=C(N)N(C)c1cccc2ccccc12
20,2070,CN(C(N)=Nc1cccc2ccccc12)c1cccc(N)c1
21,36,CCc1cccc(N(C)C(N)=Nc2cccc3ccccc23)c1
22,9120,Cc1ccccc1NC(=N)Nc1ccccc1C [DITOLYLGUANIDINE]

row,SMILES,IC50 [nM]
1,CCc1cccc(N=C(N)N(C)c2cccc3ccccc23)c1,537
2,CCc1cccc(N(CC)C(N)=Nc2cccc3ccccc23)c1,73
3,N=C(Nc1ccccc1)Nc1ccccc1,3450
4,CCc1cccc(N(C)C(=N)N(CC)c2cccc3ccccc23)c1,97

# Target: not listed separately
# Test: Tested in vitro for the concentration required to inhibit specific [3H]DTG radioligand binding to sigma receptor on guinea pig brain membrane
row,IC50 [nM],SMILES
1,14,CCc1ccccc1NC(=N)Nc1ccccc1CC
2,245,CCc1ccc(NC(=N)Nc2ccc(CC)cc2)cc1
3,356,CC(C)(C)c1ccccc1NC(=N)Nc1ccccc1C(C)(C)C
4,8110,NC(=Nc1ccccc1-c1ccccc1)Nc1ccccc1-c1ccccc1
